The source made the active and inactive calls. The rule behind the calls is not given here.
Columns and labels:
[1] = target: Cellular tumor antigen p53/Peptidyl-prolyl cis-trans isomerase D (Homo sapiens, UniProt P04637+Q08752); assay: Inhibition of Flag-tagged p53/GST-tagged PPID (unknown origin) expressed in Escherichia coli BL21 after 1 hr by ELISA microplate reader method
[2] = target: Tumour suppressor protein p53/Mdm4 (Homo sapiens, UniProt O15151+P04637); assay: Inhibition of Flag-tagged p53/GST-tagged Mdmx (unknown origin) expressed in Escherichia coli BL21 after 1 hr by ELISA microplate reader method
[3] = target: Tumour suppressor p53/oncoprotein Mdm2 (Homo sapiens, UniProt P04637+Q00987); assay: Inhibition of Flag-tagged p53/GST-tagged Mdm2 (unknown origin) expressed in Escherichia coli BL21 after 1 hr by ELISA microplate reader method
[4] = target: Cellular tumor antigen p53/Death-associated protein kinase 1 (Homo sapiens, UniProt P04637+P53355); assay: Inhibition of Flag-tagged p53/GST-tagged DAPK1 (unknown origin) expressed in Escherichia coli BL21 after 1 hr by ELISA microplate reader method
MCF7 [5] = assay: Upregulation of p53 in human MCF7 cells after 24 hrs by Western blot analysis; type: functional, cell-based
How it was run: (§1)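 MCF-7 cells plated at 1.0 × 10^6 per 60-mm dish, grown 24 h, washed and given fresh medium for another 24 h. Treated with compound or 0.1% DMSO for 24 or 48 h. Floating and adherent cells lysed in Tris/NaCl/EDTA/EGTA/NP-40 buffer with Na3VO4, NaF, DTT, PMSF and protease inhibitors. 10 µg protein separated by SDS-PAGE, probed with primary antibodies at 1:1000, detected by ECL chemiluminescence.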

MCF7 [6] = assay: Increase in p53 expression in human MCF7 cells nuclei after 24 hrs by DAPI staining based immunofluorescence microscopy; type: functional, cell-based
How it was run: (§2)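 Cells seeded at 3.0 × 10^4/mL in chamber slides and grown 24 h, then exposed to 10 µM sample for a further 24 h. Fixed in 3% paraformaldehyde (25 °C, 30 min), permeabilized with 0.05% Triton X-100 and blocked with 3% BSA. Stained with anti-p53 (1:50, overnight, 4 °C) and an Alexa 488 secondary (1:200, 30 min). Nuclei counterstained with DAPI; examined by fluorescence/confocal microscopy.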

IMR-32 = assay: Increase in p53 expression in human IMR32 cells nuclei after 24 hrs by DAPI staining based immunofluorescence microscopy; type: functional, cell-based; how it was run: as §2
MCF7 [7] = assay: Upregulation of Mdm2 in human MCF7 cells after 24 hrs by Western blot analysis; type: functional, cell-based; how it was run: as §1
MCF7 [8] = assay: Upregulation of p21 in human MCF7 cells after 24 hrs by Western blot analysis; type: functional, cell-based; how it was run: as §1
MDA-MB-468 = assay: Cytotoxicity against human MDA-MB-468 cells expressing mutant p53 assessed as growth inhibition after 48 hrs by crystal violet staining based spectrophotometry; type: functional, cell-based
How it was run: (§3)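 Cells seeded at 2 × 10^4 per well and held 24 h at 37 °C in 5% CO2. Serial dilutions (0, 10, 15, 20, 25 or 30 µM) then added for 48 h. Cells stained 15 min with crystal violet (0.75% dye, 0.25% NaCl, 1.75% formaldehyde, 50% EtOH) and read at 600 nm. Viability is expressed as percent of untreated control.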

MCF7 [9] = assay: Cytotoxicity against human MCF7 cells expressing WT p53 and Mdmx assessed as growth inhibition after 48 hrs by crystal violet staining based spectrophotometry; type: functional, cell-based; how it was run: as §3
HCT-116 = assay: Cytotoxicity against human HCT116 cells expressing WT p53 and Mdmx assessed as growth inhibition after 48 hrs by crystal violet staining based spectrophotometry; type: functional, cell-based; how it was run: as §3
A-427 = assay: Cytotoxicity against human A427 cells expressing WT p53 and Mdmx assessed as growth inhibition after 48 hrs by crystal violet staining based spectrophotometry; type: functional, cell-based; how it was run: as §3
A-431 = assay: Cytotoxicity against human A431 cells expressing mutant p53 assessed as growth inhibition after 48 hrs by crystal violet staining based spectrophotometry; type: functional, cell-based; how it was run: as §3
Mus musculus [10] = assay: Induction of apoptosis in human HCT116 cells xenografted nude BALB/c mouse tumors at 100 to 150 mg/kg/day, po administered every other day until day 38 and measured on day 40 by TUNEL assay; type: functional, organism-based; details: HCT-116
How it was run: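 Tumor sections from orally dosed HCT116-xenograft nude mice underwent TUNEL staining, performed by an outside service. TUNEL-positive cells were counted as a percentage of all cells over eight fields at ×20 magnification.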

Mus musculus [11] = assay: Upregulation of p21 protein expression in human HCT116 cells xenografted nude BALB/c mouse tumors at 150 mg/kg/day, po administered every other day until day 38 and measured on day 40 by Western blot analysis; type: functional, organism-based; details: HCT-116
How it was run: (§4)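 Tumors excised at day 40 from orally dosed HCT116-xenograft nude mice, frozen in liquid nitrogen, ground and suspended in lysis buffer, then spun at 15,000 × g at 4 °C. 10 µg protein (measured by BCA) run on SDS-PAGE, blotted to PVDF and probed for p53, Mdm2, p21 and cleaved caspase 3 (1:1000) or full-length caspase 3 (3:1000). ECL detection.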

Mus musculus [12] = assay: Toxicity in human HCT116 cells xenografted nude BALB/c mouse assessed as body weight loss at 100 mg/kg/day, po administered every other day until day 38 and measured on day 40; type: organism-based, HCT-116; details: in vivo
How it was run: (§5)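 HCT116 cells (1.5 × 10^6 per 100 µL Matrigel) injected s.c. into the backs of 6-week-old female BALB/c-nu/nu mice. Once tumors reached 70–143 mm3, compound (2.0 or 3.0 mg/200 µL) or vehicle (0.1% Tween 80, 200 µL) was given orally every other day until day 38. n = 6 or 9 treated, 7 control. Tumor length, width and body weight were monitored. Activity is mean treated tumor volume as a percentage of control.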

[13] = Antitumor activity against human HCT116 cells xenografted in nude BALB/c mouse assessed as decrease in tumor growth at 100 mg/kg/day, po administered every other day until day 38 and measured on day 40; type: functional; details: HCT-116, po
How it was run: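 Female BALB/c-nu/nu mice, 6 weeks old, given HCT116 cells (1.5 × 10^6 in 100 µL Matrigel) subcutaneously in the back. Once tumours reached 70–143 mm3, drug (2.0 mg/200 µL) or vehicle (0.1% Tween 80, 200 µL) was given orally every other day to day 38. Tumour length/width and body weight were tracked. Result expressed as mean treated tumour volume as % of control mean.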

Mus musculus [14] = assay: Toxicity in human HCT116 cells xenografted nude BALB/c mouse assessed as body weight loss at 150 mg/kg/day, po administered every other day until day 38 and measured on day 40; type: organism-based, HCT-116; details: in vivo; how it was run: as §5
Mus musculus [15] = assay: Induction of apoptosis in human HCT116 cells xenografted nude BALB/c mouse tumors assessed as upregulation of caspase-3 protein expression at 150 mg/kg/day, po administered every other day until day 38 and measured on day 40 by Western blot analysis; type: functional, organism-based; details: HCT-116; how it was run: as §4
Mus musculus [16] = assay: Upregulation of Mdm2 protein expression in human HCT116 cells xenografted nude BALB/c mouse tumors at 150 mg/kg/day, po administered every other day until day 38 and measured on day 40 by Western blot analysis; type: functional, organism-based; details: HCT-116; how it was run: as §4
Mus musculus [17] = assay: Upregulation of p53 protein expression in human HCT116 cells xenografted nude BALB/c mouse tumors at 150 mg/kg/day, po administered every other day until day 38 and measured on day 40 by Western blot analysis; type: functional, organism-based; details: HCT-116; how it was run: as §4
[18] = Cytotoxicity against human TIG7 cells expressing wild-type p53 assessed as growth inhibition after 48 hrs by crystal violet staining based spectrophotometry; details: tig7, 48 h

Chain of Tumour suppressor p53/oncoprotein Mdm2 (P04637 whole entry): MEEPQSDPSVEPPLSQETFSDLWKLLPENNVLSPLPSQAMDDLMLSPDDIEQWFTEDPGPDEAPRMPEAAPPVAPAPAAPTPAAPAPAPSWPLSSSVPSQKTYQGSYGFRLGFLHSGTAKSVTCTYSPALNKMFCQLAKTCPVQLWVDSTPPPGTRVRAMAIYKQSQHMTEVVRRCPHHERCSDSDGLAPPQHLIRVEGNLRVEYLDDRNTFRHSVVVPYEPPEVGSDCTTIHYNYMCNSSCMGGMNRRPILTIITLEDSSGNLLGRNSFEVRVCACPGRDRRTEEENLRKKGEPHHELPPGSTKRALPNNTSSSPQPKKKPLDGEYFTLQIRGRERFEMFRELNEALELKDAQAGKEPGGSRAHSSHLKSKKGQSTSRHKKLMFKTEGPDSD
Chain of Tumour suppressor p53/oncoprotein Mdm2 (Q00987 whole entry): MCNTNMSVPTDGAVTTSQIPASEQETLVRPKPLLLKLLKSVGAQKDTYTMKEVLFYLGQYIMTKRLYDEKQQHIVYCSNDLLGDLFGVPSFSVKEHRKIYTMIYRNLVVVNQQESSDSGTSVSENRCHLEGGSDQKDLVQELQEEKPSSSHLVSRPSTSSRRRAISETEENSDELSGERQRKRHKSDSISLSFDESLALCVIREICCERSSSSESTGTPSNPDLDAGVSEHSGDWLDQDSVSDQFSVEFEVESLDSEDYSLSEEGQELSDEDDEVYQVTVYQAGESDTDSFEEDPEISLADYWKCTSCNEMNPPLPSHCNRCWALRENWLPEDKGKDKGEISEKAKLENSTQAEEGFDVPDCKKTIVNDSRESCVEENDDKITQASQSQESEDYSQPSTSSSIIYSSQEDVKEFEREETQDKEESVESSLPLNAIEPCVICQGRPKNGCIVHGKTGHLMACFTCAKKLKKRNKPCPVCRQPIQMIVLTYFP
Chain of Cellular tumor antigen p53/Peptidyl-prolyl cis-trans isomerase D (P04637 whole entry): as the sequence (P04637 whole entry) above
Chain of Cellular tumor antigen p53/Peptidyl-prolyl cis-trans isomerase D (Q08752 whole entry): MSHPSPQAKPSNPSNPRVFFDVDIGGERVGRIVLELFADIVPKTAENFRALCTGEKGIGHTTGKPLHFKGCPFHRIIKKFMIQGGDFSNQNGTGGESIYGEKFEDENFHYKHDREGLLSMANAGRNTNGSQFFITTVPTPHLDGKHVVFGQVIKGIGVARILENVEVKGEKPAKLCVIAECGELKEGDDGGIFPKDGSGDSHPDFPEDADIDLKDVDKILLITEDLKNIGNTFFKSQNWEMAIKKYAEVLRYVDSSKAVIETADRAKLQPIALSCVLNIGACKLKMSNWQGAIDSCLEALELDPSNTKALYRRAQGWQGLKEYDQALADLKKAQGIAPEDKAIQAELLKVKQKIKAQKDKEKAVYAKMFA
Chain of Cellular tumor antigen p53/Death-associated protein kinase 1 (P04637 whole entry): as the sequence (P04637 whole entry) above
Chain of Cellular tumor antigen p53/Death-associated protein kinase 1 (P53355 whole entry): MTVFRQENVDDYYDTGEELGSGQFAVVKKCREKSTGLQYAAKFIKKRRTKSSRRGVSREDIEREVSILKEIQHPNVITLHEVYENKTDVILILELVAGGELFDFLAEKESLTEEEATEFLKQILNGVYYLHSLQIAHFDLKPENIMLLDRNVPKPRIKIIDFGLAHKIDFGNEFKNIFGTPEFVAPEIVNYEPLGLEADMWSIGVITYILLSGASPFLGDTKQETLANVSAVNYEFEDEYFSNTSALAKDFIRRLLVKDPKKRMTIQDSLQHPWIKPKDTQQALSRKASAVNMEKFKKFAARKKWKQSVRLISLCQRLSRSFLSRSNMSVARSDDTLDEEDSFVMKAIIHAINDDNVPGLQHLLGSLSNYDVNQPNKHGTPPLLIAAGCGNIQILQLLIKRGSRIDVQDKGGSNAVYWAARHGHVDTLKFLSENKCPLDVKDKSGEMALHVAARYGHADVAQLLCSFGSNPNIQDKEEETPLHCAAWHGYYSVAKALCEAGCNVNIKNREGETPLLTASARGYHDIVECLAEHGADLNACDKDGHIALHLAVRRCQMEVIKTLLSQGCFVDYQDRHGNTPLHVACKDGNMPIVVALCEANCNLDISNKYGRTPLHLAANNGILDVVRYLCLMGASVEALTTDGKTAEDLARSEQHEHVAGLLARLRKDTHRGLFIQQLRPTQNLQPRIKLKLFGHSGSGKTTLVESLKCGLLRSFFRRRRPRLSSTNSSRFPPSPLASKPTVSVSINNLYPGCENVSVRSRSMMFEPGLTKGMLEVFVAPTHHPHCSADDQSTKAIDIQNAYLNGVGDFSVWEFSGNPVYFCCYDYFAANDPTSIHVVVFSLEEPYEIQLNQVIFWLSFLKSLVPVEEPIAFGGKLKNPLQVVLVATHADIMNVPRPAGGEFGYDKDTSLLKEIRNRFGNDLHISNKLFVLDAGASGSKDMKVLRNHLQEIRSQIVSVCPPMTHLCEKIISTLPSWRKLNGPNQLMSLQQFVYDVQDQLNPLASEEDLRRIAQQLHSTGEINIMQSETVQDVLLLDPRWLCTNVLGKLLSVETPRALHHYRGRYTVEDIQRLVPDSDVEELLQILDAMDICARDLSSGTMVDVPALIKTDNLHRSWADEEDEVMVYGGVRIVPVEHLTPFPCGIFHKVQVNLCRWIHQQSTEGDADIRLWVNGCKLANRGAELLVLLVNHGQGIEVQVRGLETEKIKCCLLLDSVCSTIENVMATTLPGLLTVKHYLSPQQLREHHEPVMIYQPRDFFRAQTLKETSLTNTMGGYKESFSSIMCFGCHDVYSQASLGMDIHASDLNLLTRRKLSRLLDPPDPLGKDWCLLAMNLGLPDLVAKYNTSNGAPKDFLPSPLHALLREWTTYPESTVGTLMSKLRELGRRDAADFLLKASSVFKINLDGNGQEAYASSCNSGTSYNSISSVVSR
Chain of Tumour suppressor protein p53/Mdm4 (P04637 whole entry): as the sequence (P04637 whole entry) above
Chain of Tumour suppressor protein p53/Mdm4 (O15151 whole entry): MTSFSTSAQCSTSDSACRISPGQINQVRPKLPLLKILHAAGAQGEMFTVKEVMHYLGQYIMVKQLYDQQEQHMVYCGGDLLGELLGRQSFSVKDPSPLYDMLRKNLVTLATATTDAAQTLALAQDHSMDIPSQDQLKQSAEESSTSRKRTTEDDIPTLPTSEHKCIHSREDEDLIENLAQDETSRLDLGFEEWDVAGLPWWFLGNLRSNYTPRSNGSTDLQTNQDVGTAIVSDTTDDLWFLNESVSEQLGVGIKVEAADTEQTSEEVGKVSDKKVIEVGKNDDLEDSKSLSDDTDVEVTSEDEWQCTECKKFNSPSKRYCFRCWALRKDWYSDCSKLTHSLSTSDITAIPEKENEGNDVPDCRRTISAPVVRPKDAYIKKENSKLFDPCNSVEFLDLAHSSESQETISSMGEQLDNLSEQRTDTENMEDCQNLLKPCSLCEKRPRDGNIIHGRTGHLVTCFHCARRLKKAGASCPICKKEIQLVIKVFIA

IC50 [1] [µM]	IC50 [2] [µM]	IC50 [3] [µM]	SMILES	IC50 [4] [µM]	also measured
> 25	8.9	15.3	O=C(Nc1ccccc1S)c1ccc(Cl)nc1	> 25	–
> 25	> 25	> 25	CC(C)C(=O)Nc1ccccc1O	> 25	–
–	–	–	COc1ccc(C2=N[C@@H](c3ccc(Cl)cc3)[C@@H](c3ccc(Cl)cc3)N2C(=O)N2CCNC(=O)C2)c(OC(C)C)c1	–	Activity (MCF7 [5]): Active; Activity (MCF7 [6]): Active; Activity (IMR-32): Active; Activity (MCF7 [7]): Active; Activity (MCF7 [8]): Active
> 25	6.3	> 25	CC(C)C(=O)Nc1ccccc1S	> 25	growth inhibition (GI) (MDA-MB-468): Active; growth inhibition (GI) (MCF7 [9]): Active; growth inhibition (GI) (HCT-116): Active; growth inhibition (GI) (A-427): Active; growth inhibition (GI) (A-431): Active
> 25	7.2	> 25	O=C(Nc1ccccc1S)c1ccccc1	> 25	–
> 25	4.6	14.6	CC(C)C(=O)Sc1ccccc1NC(=O)c1ccccc1	> 25	–
> 25	> 25	> 25	CCCCCCCC(=O)Nc1ccccc1S	> 25	–
> 25	3.4	18.4	O=C(Nc1ccccc1S)c1ccc(Cl)cc1	> 25	–
> 25	> 25	> 25	CC(C)C(=O)Nc1ccccc1OC(=O)C(C)C	> 25	–

SMILES	IC50 [1] [µM]	IC50 [2] [µM]	IC50 [3] [µM]	IC50 [4] [µM]	also measured
CC(C)C(=O)Nc1ccccc1SC(=O)C(C)C	> 25	1.5	13.1	> 25	Activity (Mus musculus [10]): Dose-dependent effect; growth inhibition (GI) (MDA-MB-468): Active; Activity (MCF7 [5]): Dose-dependent effect; Activity (MCF7 [6]): Active; growth inhibition (GI) (MCF7 [9]): Dose-dependent effect; Activity (Mus musculus [11]): Active; Activity (Mus musculus [12]): Non-toxic; T/C % at 100 mg/kg/day [13]: 49%; Activity (IMR-32): Active; Activity (Mus musculus [14]): Non-toxic; Activity (MCF7 [7]): Dose-dependent effect; growth inhibition (GI) (HCT-116): Dose-dependent effect; growth inhibition (GI) (A-427): Dose-dependent effect; Activity (Mus musculus [15]): Active; Activity (Mus musculus [16]): Active; Activity (Mus musculus [17]): Active; Activity (MCF7 [8]): Dose-dependent effect; growth inhibition (GI) (A-431): Active; Activity [18]: Toxic
